Legend:
[1] = Binding affinity against rat NPY receptor by using [3H]NPY as radioligand
How it was run: (§1)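 Male Sprague-Dawley rat (250-300 g) brain membrane homogenate (1.2-1.6 mg protein/mL) incubated with 1.0 nM [3H]NPY and analog 10^-3 to 10^-7 M in Krebs-Ringer bicarbonate/50 mM phosphate, 0.1% BSA, 0.05% bacitracin, pH 7.4, 90 min at 25 °C. Nonspecific binding defined with 1 µM NPY. Filtration onto PEI-treated glass-fiber filters, scintillation counting. IC50 from competitive binding isotherm fit.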

[2] = organism: Rattus norvegicus; assay: Displacement of [3H]NPY from rat brain NPY receptor compared to benextramine; how it was run: as §1
[3] = Relative potency of compound at alpha-adrenoceptor to that of benextramine was measured by ability to antagonize the effect of epinephrine on the contractions of the electrically stimulated rat vas deferens; format: tissue-based

| Structure (SMILES) | IC50 [1] | Relative activity [2] | Relative activity [3] |
| --- | --- | --- | --- |
| Clc1ccc(CNCCCCCCNCCSSCCNCCCCCCNCc2ccc(Cl)cc2)cc1 | 37.8 µM | 1.5 | 0.5 |
| COc1ccc(CNCCCCCCNCCSSCCNCCCCCCNCc2ccc(OC)cc2)cc1 | 44.1 µM | 1.3 | 0.81 |
| COc1ccccc1CNCCCCCCNCCSSCCNCCCCCCNCc1ccccc1OC [BENEXTRAMINE] | 57.6 µM | 1 | 1 |
| Oc1cccc(CNCCCCCCNCCSSCCNCCCCCCNCc2cccc(O)c2)c1 | 20.3 µM | 2.8 | 0.24 |
| Clc1cccc(CNCCCCCCNCCSSCCNCCCCCCNCc2cccc(Cl)c2)c1 | 46.7 µM | 1.2 | 0.46 |
| COc1cccc(CNCCCCCCNCCSSCCNCCCCCCNCc2cccc(OC)c2)c1 | 21.5 µM | 2.7 | 0.72 |
| NCCCCCCNCCSSCCNCCCCCCN | > 1400 µM | < 0.04 | 0.27 |

Continued by falling IC50 [1], values first:

| IC50 [1] | Relative activity [2] | Structure (SMILES) | Relative activity [3] |
| --- | --- | --- | --- |
| 191 µM | 0.3 | c1ccc(CNCCCCCCNCCSSCCNCCCCCCNCc2ccccc2)cc1 | 0.9 |
| 162 µM | 0.4 | Oc1ccc(CNCCCCCCNCCSSCCNCCCCCCNCc2ccc(O)cc2)cc1 | 0.14 |
| 79.9 µM | 0.7 | Clc1ccccc1CNCCCCCCNCCSSCCNCCCCCCNCc1ccccc1Cl | 0.44 |
| 50.6 µM | 1.1 | Oc1ccccc1CNCCCCCCNCCSSCCNCCCCCCNCc1ccccc1O | 0.36 |
| 31.3 µM | 1.8 | c1ccc2cc(CNCCCCCCNCCSSCCNCCCCCCNCc3ccc4ccccc4c3)ccc2c1 | 0.27 |

Source: ChEMBL document CHEMBL1126823, “Benextramine-neuropeptide Y receptor interactions: contribution of the benzylic moieties to [3H]neuropeptide Y displacement activity” (J Med Chem, 1993)
